Numbered stars: 1 amine (or outer) side, 2 acyl side, 3 side chain; on linkers, the order of the positions; unused ones are H or OH. Bridge positions count the residues as written; N and C are the ends. Square brackets hold non-standard residues; d marks the D form. Peptide text beside a SMILES is read from it. I, II: the chains in the order shown. * marks the point of attachment. X3 = CC[C@H](C)[C@@H](C(=O)*)N(C(=O)[C@H](CCCNC(=N)N)NC(=O)CCCCCNC(=O)[C@@H](N)CCCNC(=N)N)C(=O)[C@H](CCCNC(=N)N)NC(=O)CCCCCNC(=O)[C@@H](N)CCCNC(=N)N; Succinimide(1-C2H4CO,3-yl) = O=C1CC([*:1])C(=O)N1CCC(=O)[*:2]; X2 = O=C(OCCOCCN[*:1])[*:2]
Key:
[1] = Hemolytic activity against RBC (unknown origin) at 100 uM; type: ADME, cell-based, Erythrocyte; conditions: red blood cells (erythrocytes); read-out: Activity
[2] = test system: Staphylococcus aureus; test: Antibacterial activity against Staphylococcus aureus ATCC 29213 assessed as reduction in microbial growth incubated for 20 hrs; type: functional; conditions: ATCC 29213, 20 h
Procedure, shortened: (§1)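 Broth microdilution MIC after a modified Hancock protocol for cationic peptides, in non-binding polystyrene plates. Inoculum ~2 × 10^5 CFU/mL in Mueller-Hinton broth with Mg²⁺ and Ca²⁺ at 4 mg/L each. Compounds dissolved in water, diluted in 0.01% acetic acid, 0.2% BSA (final), added as 10× aliquots. Covered plates incubated 20 h at 35 °C (± 2 °C) with shaking at 220 rpm. MIC read as lowest inhibiting concentration.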

[3] = test system: Klebsiella pneumoniae; test: Antibacterial activity against Klebsiella pneumoniae ATCC 13883 assessed as reduction in microbial growth incubated for 20 hrs; type: functional; conditions: ATCC 13883, 20 h; procedure, shortened: as §1
[4] = test system: Acinetobacter baumannii; test: Antibacterial activity against Acinetobacter baumannii ATCC 19606 assessed as reduction in microbial growth incubated for 20 hrs; type: functional; conditions: ATCC 19606 = CIP 70.34 = JCM 6841, 20 h; procedure, shortened: as §1
[5] = test system: Escherichia coli; test: Antibacterial activity against multi-drug resistant Escherichia coli NMI 3898/15 assessed as reduction in microbial growth incubated for 20 hrs; type: functional; conditions: NMI 3898/15, 20 h
Procedure, shortened: (§2)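 Broth microdilution MIC (modified Hancock protocol) in non-binding polystyrene plates. Inoculum ~2 × 10^5 CFU/mL in Mueller-Hinton broth with Mg²⁺ and Ca²⁺ at 4 mg/L each. Compounds dissolved in water, diluted in 0.01% acetic acid/0.2% BSA (final), added as 10× stocks. Covered plates incubated 20 h at 35 °C (± 2 °C) with 220 rpm circular shaking before MIC read.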

[6] = test system: Klebsiella pneumoniae; test: Antibacterial activity against multi-drug resistant Klebsiella pneumoniae NMI 3081/09 assessed as reduction in microbial growth incubated for 20 hrs; type: functional; procedure, shortened: as §2
[7] = test system: Escherichia coli; test: Antibacterial activity against Escherichia coli ATCC 25922 assessed as reduction in microbial growth incubated for 20 hrs; type: functional; conditions: ATCC 25922, 20 h; procedure, shortened: as §2
[8] = test system: Pseudomonas aeruginosa; test: Antibacterial activity against Pseudomonas aeruginosa PAO1 assessed as reduction in microbial growth incubated for 20 hrs; type: functional; conditions: PAO1, 20 h; procedure, shortened: as §1
[9] = test system: Escherichia coli; test: Antibacterial activity against multi-drug resistant Escherichia coli NMI 3548/14 assessed as reduction in microbial growth incubated for 20 hrs; type: functional; procedure, shortened: as §2
[10] = test system: Klebsiella pneumoniae; test: Antibacterial activity against multi-drug resistant Klebsiella pneumoniae NMI 2697/14 assessed as reduction in microbial growth incubated for 20 hrs; type: functional; procedure, shortened: as §2
[11] = test system: Escherichia coli; test: Antibacterial activity against Escherichia coli lacking a functional SbmA assessed as reduction in microbial growth incubated for 20 hrs; procedure, shortened: as §1

Compound | hemolysis at 100 µM [1] [%] | MIC [2] [µg/mL] | MIC [3] [µg/mL] | MIC [4] [µg/mL] | MIC [5] [µg/mL] | MIC ([6]; NMI 3081/09, 20 h) [µg/mL] | MIC [7] [µg/mL] | MIC [8] [µg/mL] | MIC ([9]; NMI 3548/14, 20 h) [µg/mL] | MIC ([10]; NMI 2697/14, 20 h) [µg/mL] | MIC [11] [µg/mL] | MIC [6] [µg/mL] | MIC [9] [µg/mL] | MIC [10] [µg/mL]
CC[C@@H](C)[C@@H](NC(=O)[C@@H](CCCCN)NC(=O)[C@@H]([C@H](C)CC)N(C(=O)[C@@H](CCCNC(=N)N)NC(=O)CCCCCNC(=O)[C@H](N)CCCNC(=N)N)C(=O)[C@@H](CCCNC(=N)N)NC(=O)CCCCCNC(=O)[C@H](N)CCCNC(=N)N)C(=O)N[C@H](CC(C)C)C(=O)N[C@H](Cc1ccccc1)C(=O)N[C@H](CCC(N)=O)C(=O)N[C@H](CC(N)=O)C(=O)N[C@H](CCCNC(=N)N)C(=O)N[C@H](CCCNC(=N)N)C(=O)N[C@H](CCSC)C(=O)N[C@H](CCCCN)C(=O)N[C@H](Cc1c[nH]c2ccccc12)C(=O)N[C@H](CCCCN)C(=O)N[C@H](CCCCN)C(=O)N[C@H](CSC1CC(=O)N(CCC(=O)NCCOCCOC(=O)N[C@H](CS)C(=O)N[C@@H](C(=O)N[C@H](CS)C(=O)N[C@H](C)C(=O)N[C@@H](C(=O)N[C@H](C)C(=O)N[C@H](CS)C(=O)N[C@@H](C(=O)N[C@H](CS)C(=O)N[C@@H](C(N)=O)[C@H](C)O)[C@H](C)O)[C@H](C)O)[C@H](C)O)C1=O)C(N)=O (stereo partly drawn) | 1.6 | 32 | 16 | 4 | 8 | 16 | 8 | 8 | 8 | 64 | 8 |  |  | 
C[C@H]1[C@H](NC(=O)/C(=N\OC(C)(C)C(=O)O)c2csc(N)n2)C(=O)N1S(=O)(=O)O [AZTREONAM] |  |  |  |  | 8 | > 256 |  |  | > 16 | 16 |  |  |  | 
GENTAMICIN |  |  |  |  |  |  |  |  |  |  |  | 2 | 2 | > 64
CN(C)[C@@H]1C(O)=C(C(N)=O)C(=O)[C@@]2(O)C(O)=C3C(=O)c4c(O)cccc4[C@@](C)(O)[C@H]3C[C@@H]12 [TETRACYCLINE] |  |  |  |  | 64 | > 256 |  |  | 8 | 16 |  |  |  | 
CC1(C)S[C@@H]2[C@H](NC(=O)[C@H](N)c3ccccc3)C(=O)N2[C@H]1C(=O)O [AMPICILLIN] |  |  |  |  | > 256 | > 256 |  |  | > 128 | > 128 |  |  |  | 
CC[C@H](C)[C@H](NC(=O)[C@H](CCCCN)NC(=O)[C@H]([C@@H](C)CC)N(C(=O)[C@H](CCCNC(=N)N)NC(=O)CCCCCNC(=O)[C@@H](N)CCCNC(=N)N)C(=O)[C@H](CCCNC(=N)N)NC(=O)CCCCCNC(=O)[C@@H](N)CCCNC(=N)N)C(=O)N[C@@H](CC(C)C)C(=O)N[C@@H](Cc1ccccc1)C(=O)N[C@@H](CCC(N)=O)C(=O)N[C@@H](CC(N)=O)C(=O)N[C@@H](CCCNC(=N)N)C(=O)N[C@@H](CCCNC(=N)N)C(=O)N[C@@H](CCSC)C(=O)N[C@@H](CCCCN)C(=O)N[C@@H](Cc1c[nH]c2ccccc12)C(=O)N[C@@H](CCCCN)C(=O)N[C@@H](CCCCN)C(=O)N[C@@H](CS)C(=O)N[C@H](C(=O)N[C@@H](CS)C(=O)N[C@H](C(=O)N[C@H](C(=O)N[C@@H](C)C(=O)N[C@@H](CS)C(=O)N[C@@H](C)C(=O)N[C@@H](CS)C(=O)N[C@H](C(N)=O)[C@@H](C)O)[C@@H](C)O)[C@@H](C)O)[C@@H](C)O (X3-KILFQNRRMKWKKCTCTTACACT-NH2) | < 1 | > 64 | > 64 | 16 to 32 | 32 | 16 | 64 | 32 | 8 to 16 | ≥ 64 | 64 |  |  | 
CC[C@@H](C)[C@@H](NC(=O)[C@H]1CCCN1C(=O)[C@@H](CCCNC(=N)N)NC(=O)[C@H]1CCCN1C(=O)[C@@H](Cc1cnc[nH]1)NC(=O)[C@@H](CO)NC(=O)[C@H](NC(=O)[C@H]1CCCN1C(=O)[C@@H](CCCNC(=N)N)NC(=O)[C@H]1CCCN1C(=O)[C@@H](CO)NC(=O)[C@@H](Cc1ccc(O)cc1)NC(=O)[C@H]1CCCN1C(=O)[C@@H](CCCNC(=N)N)NC(=O)[C@H]1CCCN1C(=O)[C@@H](CCCNC(=N)N)NC(=O)CCCCCNC(=O)[C@H](N)CCCNC(=N)N)[C@H](C)O)C(=O)N[C@H](CCCNC(=N)N)C(=O)N[C@@H](C(=O)N[C@H](CSC1CC(=O)N(CCC(=O)NCCOCCOC(=O)N[C@H](CS)C(=O)N[C@@H](C(=O)N[C@H](CS)C(=O)N[C@H](C)C(=O)N[C@@H](C(=O)N[C@H](C)C(=O)N[C@H](CS)C(=O)N[C@@H](C(=O)N[C@H](CS)C(=O)N[C@@H](C(N)=O)[C@H](C)O)[C@H](C)O)[C@H](C)O)[C@H](C)O)C1=O)C(N)=O)C(C)C (stereo partly drawn) | < 1 | > 64 | 8 to 16 | 64 | 32 to 64 | 64 | 32 | > 64 | 32 | ≥ 64 | 64 |  |  | 
NCC[C@H](O)C(=O)N[C@@H]1C[C@H](N)[C@@H](O[C@H]2O[C@H](CN)[C@@H](O)[C@H](O)[C@H]2O)[C@H](O)[C@H]1O[C@H]1O[C@H](CO)[C@@H](O)[C@H](N)[C@H]1O [AMIKACIN] |  |  |  |  | 2 | 16 |  |  | 8 | 32 |  |  |  | 
CC[C@H](C)[C@H](NC(=O)[C@H](CCCCN)NC(=O)[C@H]([C@@H](C)CC)N(C(=O)[C@H](CCCNC(=N)N)NC(=O)CCCCCNC(=O)[C@@H](N)CCCNC(=N)N)C(=O)[C@H](CCCNC(=N)N)NC(=O)CCCCCNC(=O)[C@@H](N)CCCNC(=N)N)C(=O)N[C@@H](CC(C)C)C(=O)N[C@@H](Cc1ccccc1)C(=O)N[C@@H](CCC(N)=O)C(=O)N[C@@H](CC(N)=O)C(=O)N[C@@H](CCCNC(=N)N)C(=O)N[C@@H](CCCNC(=N)N)C(=O)N[C@@H](CCSC)C(=O)N[C@@H](CCCCN)C(=O)N[C@@H](Cc1c[nH]c2ccccc12)C(=O)N[C@@H](CCCCN)C(=O)N[C@@H](CCCCN)C(=O)N[C@@H](CSC1CC(=O)N(CCC(=O)NCCOCCOC(=O)N[C@@H](CS)C(=O)N[C@H](C(=O)N[C@@H](CS)C(=O)N[C@H](C(=O)N[C@H](C(=O)N[C@@H](C)C(=O)N[C@@H](CS)C(=O)N[C@@H](C)C(=O)N[C@@H](CS)C(=O)N[C@H](C(N)=O)[C@@H](C)O)[C@@H](C)O)[C@@H](C)O)[C@@H](C)O)C1=O)C(N)=O (stereo partly drawn) (I: X3-KILFQNRRMKWKKC-NH2 / II: [X2]CTCTTACACT-NH2; linker I:14-II:N via Succinimide(1-C2H4CO,3-yl)) | < 1 | > 64 | 64 | 16 | 16 | 8 to 16 | 32 | 32 | 4 to 8 | 16 to 32 | 32 |  |  | 
CO/N=C(\C(=O)N[C@@H]1C(=O)N2C(C(=O)O)=C(COC(C)=O)CS[C@H]12)c1csc(N)n1 [CEFOTAXIME] |  |  |  |  | 16 | > 32 |  |  | 16 | > 32 |  |  |  | 
CCN1CCN(C(=O)N[C@@H](C(=O)N[C@@H]2C(=O)N3[C@@H]2SC(C)(C)[C@@H]3C(=O)O)c2ccccc2)C(=O)C1=O [PIPERACILLIN] |  |  |  |  | > 256 | > 256 |  |  | 8 | > 256 |  |  |  | 
CO/N=C(\C(=O)N[C@@H]1C(=O)N2C(C(=O)[O-])=C(C[N+]3(C)CCCC3)CS[C@H]12)c1csc(N)n1 |  |  |  |  |  | > 256 |  |  | 2 | 16 |  |  |  | 
C[C@@H](O)[C@H]1C(=O)N2C(C(=O)O)=C(S[C@@H]3CN[C@H](C(=O)N(C)C)C3)[C@H](C)[C@H]12 [MEROPENEM] |  |  |  |  | 0.125 | > 32 |  |  | 0.5 | 1 |  |  |  | 
O=C(O)c1cn(C2CC2)c2cc(N3CCNCC3)c(F)cc2c1=O [CIPROFLOXACIN] |  |  |  |  | > 32 | > 32 |  |  |  | 2 |  |  |  | 
CC(C)(O/N=C(\C(=O)N[C@@H]1C(=O)N2C(C(=O)[O-])=C(C[n+]3ccccc3)CS[C@H]12)c1csc(N)n1)C(=O)O [CEFTAZIDIME] |  |  |  |  | 64 | 64 |  |  | 2 | > 32 |  |  |  | 
CN(C)c1cc(NC(=O)CNC(C)(C)C)c(O)c2c1C[C@H]1C[C@H]3[C@H](N(C)C)C(O)=C(C(N)=O)C(=O)[C@@]3(O)C(O)=C1C2=O [TIGECYCLINE] |  |  |  |  | 0.5 | 2 |  |  | 16 | 0.5 |  |  |  | 
C[C@@H](O)[C@H]1C(=O)N2C(C(=O)O)=C(SCCNC=N)C[C@H]12 [IMIPENEM ANHYDROUS] |  |  |  |  | 0.5 | 32 |  |  | 2 | 4 |  |  |  | 

Reference: ChEMBL document CHEMBL4390654, “Microwave-assisted solid-phase synthesis of antisense acpP peptide nucleic acid-peptide conjugates active against colistin- and tigecycline-resistant E. coli and K. pneumoniae” (Eur J Med Chem, 2019)
